Reference: PMC6732210 (Journal of chemical information and modeling, 2017)
“Also recorded” adds a separate entry of the source. Like-named read-outs stand apart in the source and are kept apart here.

Columns and labels:
[1] = target: TNF-α; details: read-out: Kd TNF-α; cited from earlier work
[2] = target: TNFR1; details: cited from earlier work
[3] = target: T1, TNFR1 (Homo sapiens, UniProt P19438); assay: SPR-based binding assay, immobilized TNFR1; details: read-out: Kd for TNFR1, 4 to 256 μM, steady-state affinity model
T1 sequence (P19438 30-455): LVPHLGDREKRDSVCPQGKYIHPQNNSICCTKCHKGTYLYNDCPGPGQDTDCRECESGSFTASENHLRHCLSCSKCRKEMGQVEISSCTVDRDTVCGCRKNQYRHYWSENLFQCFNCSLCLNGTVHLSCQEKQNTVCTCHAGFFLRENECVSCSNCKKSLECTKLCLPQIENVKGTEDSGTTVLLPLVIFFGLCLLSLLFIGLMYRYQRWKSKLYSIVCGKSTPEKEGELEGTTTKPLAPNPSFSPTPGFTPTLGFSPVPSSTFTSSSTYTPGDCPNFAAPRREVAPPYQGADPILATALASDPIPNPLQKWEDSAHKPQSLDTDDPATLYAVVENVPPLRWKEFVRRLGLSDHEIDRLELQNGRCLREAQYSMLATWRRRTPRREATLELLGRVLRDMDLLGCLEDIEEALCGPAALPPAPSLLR
Method in brief: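 Human TNFR1 in 10 mM sodium acetate, pH 5.5, amine-coupled to a CM5 chip. Single-concentration screen at 50 μM in PBS with 5% DMSO, 120 s injection at 30 μL/min. For affinity, 4–256 μM in the same buffer was passed over reference and active channels at 30 μL/min, with 120 s association and 120 s dissociation. Kd from a steady-state affinity fit.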

[4] = test system: L929 cells; assay: TNF-α-induced L929 cytotoxicity; assay type: cell-based; details: 25–200 μM, 10 ng/mL TNF-α and 1 μg/mL actinomycin D, 18 h
Method in brief: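 L929 cells seeded at 2.0 × 10⁴ cells/well and cultured overnight. Test compound (25–200 μM) was premixed with 10 ng/mL TNF-α plus 1 μg/mL actinomycin D, then added for 18 h. Viability was read by microscopy and CCK-8 (OD 450 nm). %I = (OD AMD+TNF+compound − OD AMD+TNF)/(OD AMD − OD AMD+TNF) × 100. Three independent experiments in triplicate, mean ± SEM.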

[5] = target: TNF-α (Homo sapiens, UniProt P01375); assay: SPR-based binding assay, immobilized TNF-α; details: read-out: Kd (μM) TNF-α, 2–128 μM, PBS with 5% DMSO
Chain of TNF-α (Homo sapiens, UniProt P01375) (P01375 77-233 limits assumed): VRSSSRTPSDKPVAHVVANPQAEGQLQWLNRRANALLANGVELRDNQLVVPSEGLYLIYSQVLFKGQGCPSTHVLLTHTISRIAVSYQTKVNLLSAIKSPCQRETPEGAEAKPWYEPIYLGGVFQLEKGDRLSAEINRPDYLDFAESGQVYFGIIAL
Method in brief: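 Human TNF-α at 50 μg/mL in 10 mM sodium acetate, pH 5.0, amine-coupled to a CM5 chip. Hits were screened at 50 μM in PBS running buffer with 5% DMSO. A 2–128 μM concentration series was injected for 120 s, with 120 s dissociation. Kd came from fitting the sensorgrams in evaluation software. Representative of three independent experiments.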

Row | Molecule | Inhibition of TNF-α-mediated cytotoxicity on L929 cells (in words) [4] | Kd [5] [µM] | further results
1 | Cc1cc2occ(CN(C)CCN(C)Cc3cn(-c4cccc(C(F)(F)F)c4)c4ccccc34)c(=O)c2cc1C [SPD-304] | – | – | Kd [1]: 5.36 µM
2 | TNF-α | – | – | Kd ([2]; read-out: Kd for binding of TNF-α to TNFR1): 1.76 nM
3 | O=C(NCc1ccc2c(c1)OCO2)C1CCCN(c2ncnc3nc[nH]c23)C1 (centres unmarked) [Compound R1] | dose-dependent inhibition; also recorded: activities similar to that of C87 | – | Kd [3]: 16 µM
4 | O=C(O)CCC(=O)Nc1sc2c(c1C(=O)Nc1cccc3ccccc13)CCCC2 [Compound T4] | no activity | 113 | –
5 | physcion-8-O-β-D-monoglucoside [reference compound] | – | – | Kd ([2]; read-out: Kd TNFR1): 376 nM
6 | O=C1Nc2c(S(=O)(=O)Nc3ccccc3)cc(S(=O)(=O)Nc3ccccc3)c3cccc1c23 [Compound T2] | no activity | 58 | –
7 | O=c1c(N=Nc2nc3ccccc3s2)c(-c2ccccc2)[nH]n1-c1ccc([N+](=O)[O-])cc1 [Compound T1] | dose-dependent inhibition; also recorded: activities similar to that of C87 | 11 | –
